Laboratory results published in ChEMBL document CHEMBL5126632, “Balancing Affinity, Selectivity, and Cytotoxicity of Hydrazone-Based G-Quadruplex Ligands for Activation of Interferon β Genes in Cancer Cells” (J Med Chem, 2022).
Active and inactive are the calls of the source. No cut-off for these calls is given here.

How the values were obtained:
Quadruplex DNA [1] = experiment: Stabilization of c-kit2 G4 quadruplex d(CGGGCGGGCGCTAGGGAGGGT) DNA (unknown origin) assessed as thermal stability by measuring difference in melting temperature t1/2 by circular dichroism spectroscopy (reference value: 61.5 +/- 0.5 degC); type: nucleic-acid assay
[2] = Stabilization of F-c-kit1-T (unknown origin) assessed as difference in melting temperature t1/2 in presence of d(CGC GAA TTC GCG TIT CGC GAA TTC GCG) DNA hairpin (unknown origin) measured at 1:50 G4 to hairpin DNA ratio by FRET assay
Outline: (§1)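 FRET melting of 0.2 μM prefolded FAM/TAMRA dual-labelled c-kit1 G4 in 5 mM K phosphate pH 7.0 with 20 mM KCl. Ligand was added at 2 molar equiv, with unlabelled hairpin competitor at 3 or 10 μM final (15 or 50 equiv relative to G4). FAM emission was read at 520 nm (excitation 492 nm) while heating at 0.2 °C/min over 15–90 °C. ΔT1/2 is relative to no ligand; at least duplicate, averaged.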

[3] = Stabilization of F-c-kit1-T (unknown origin) assessed as difference in melting temperature t1/2 in presence of d(CGC GAA TTC GCG TIT CGC GAA TTC GCG) DNA hairpin (unknown origin) measured at 1:15 G4 to hairpin DNA ratio by FRET assay; outline: as §1
U2OS [4] = experiment: Cytotoxicity against human U2OS cells assessed as cell survival preincubated for 24 hrs with compound further incubated for 48 hrs in drug free medium by MTT assay; type: functional, cell-based
Outline: (§2)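 Exponentially growing cells seeded and treated 24 h after seeding with increasing concentrations for 24 h. Cells then recovered 48 h in drug-free medium. MTT added for 1 h at 37 °C, formazan dissolved in DMSO, absorbance read at 540 nm. IC50 from linear regression. Means ± SEM of two independent experiments in triplicate.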

Quadruplex DNA [5] = experiment: Stabilization of c-kit1 G4 quadruplex d(DNA AGGGAGGGCGCTGGGAGGAGGG) DNA (unknown origin) assessed as thermal stability by measuring difference in melting temperature t1/2 by circular dichroism spectroscopy (reference value: 54 +/- 0.5 degC); type: nucleic-acid assay
[6] = Stabilization of d(CGC GAA TTC GCG TIT CGC GAA TTC GCG) DNA hairpin (unknown origin) assessed as thermal stability by measuring difference in melting temperature t1/2 by circular dichroism spectroscopy (reference value: 75.4 +/- 0.2 degC)
Outline: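 CD melting of 15 μM annealed hairpin duplex in 5 mM K phosphate pH 7.0 with 20 mM KCl, with or without ligand at 2 molar equiv added to the folded DNA. The signal was followed at 252 nm from 20 to 100 °C at 1 °C/min, with T1/2 taken from a curve fit. ΔT1/2 is relative to DNA alone; duplicate runs, averaged.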

[7] = Cytotoxicity against mouse MNMCA1 cells assessed as cell survival preincubated for 24 hrs with compound further incubated for 48 hrs in drug free medium by MTT assay; type: functional, cell-based; outline: as §2
Quadruplex DNA [8] = experiment: Stabilization of c-myc G4 quadruplex d(TTAGGGTTAGGGTTAGGGTTAGGGTT) DNA (unknown origin) assessed as thermal stability by measuring difference in melting temperature t1/2 by circular dichroism spectroscopy (reference value: 72 +/- 0.5 degC); type: nucleic-acid assay
U2OS [9] = experiment: Induction of DNA damage in human U2OS cells assessed as increase in gammaH2AX phosphorylation at S139 incubated for 24 hrs by immunofluorescence microscopy; type: functional, cell-based; conditions: read-out: IC50 (the source's name)
Outline: (§3)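 U2OS cells treated 24 h. Fixed with 4% formaldehyde, permeabilized with 0.5% Triton X-100, blocked with 8% BSA, stained with anti-γH2AX (1:500) and Alexa Fluor 594 secondary, DAPI counterstain. Fluorescence microscopy signal quantified as fold over untreated.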

Quadruplex DNA [10] = experiment: Binding affinity toc-myc G4 quadruplex d(TTAGGGTTAGGGTTAGGGTTAGGGTT) DNA (unknown origin) assessed as dissociation constant by Microscale thermophoresis analysis; type: nucleic-acid assay
Outline: (§4)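 MST with Cy5.5-labelled G4 oligonucleotide held at 20 nM, folded in 5 mM potassium phosphate pH 7.0 with 20 mM KCl plus 0.1% Tween. Ligand in 1:2 serial dilution mixed 1:1 with DNA, 20% DMSO final. Kd taken from binding curves.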

[11] = Genotoxicity in mouse MNMCA1 cells assessed as induction of micronuclei formation at 5 uM incubated for 24 hrs by measuring fold change by DAPI staining based analysis; type: toxicity, cell-based; conditions: mnmca1, 24 h
Quadruplex DNA [12] = experiment: Stabilization of F-c-kit1-T quadruplex DNA (unknown origin) by measuring difference in melting temperature t1/2 by FRET assay; type: nucleic-acid assay
Outline: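 FRET melting of 0.2 μM prefolded FAM/TAMRA-labelled c-kit1 in 5 mM potassium phosphate pH 7.0 with 20 mM KCl, with ligand at 2 molar equiv. Unlabelled hairpin competitor added at 3 or 10 μM (15 or 50 equiv). FAM emission at 520 nm (excitation 492 nm) followed from 15 to 90 °C at 0.2 °C/min. ΔT1/2 versus no ligand. At least duplicate.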

Quadruplex DNA [13] = experiment: Binding affinity to c-kit1 G4 quadruplex d(DNA AGGGAGGGCGCTGGGAGGAGGG) DNA (unknown origin) assessed as dissociation constant by Microscale thermophoresis analysis; type: nucleic-acid assay; outline: as §4
U2OS [14] = experiment: Induction of DNA damage in human U2OS cells assessed as fold increase in gammaH2AX phosphorylation at […] by measuring fold change at 10 uM incubated for 24 hrs by immunofluorescence microscopy; type: functional; outline: as §3
Quadruplex DNA [15] = experiment: Binding affinity to c-kit2 G4 quadruplex d(CGGGCGGGCGCTAGGGAGGGT) DNA (unknown origin) assessed as dissociation constant by Microscale thermophoresis analysis; type: nucleic-acid assay; outline: as §4
Quadruplex DNA [16] = experiment: Stabilization of human Tel26 G4 quadruplex DNA assessed as thermal stability by measuring difference in melting temperature t1/2 by circular dichroism spectroscopy; type: nucleic-acid assay
Quadruplex DNA [17] = experiment: Displacement of thiazole orange from c-kit2 G4 quadruplex d(CGGGCGGGCGCTAGGGAGGGT) DNA (unknown origin) assessed as relative affinity by fluorescent intercalator displacement assay; type: nucleic-acid assay
Outline: (§5)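 G4 DNA at 0.25 μM with 0.5 μM thiazole orange in 5 mM potassium phosphate pH 7.0 containing 20 mM KCl (LiCl for c-myc), 20 °C. Ligand titrated from 0.5 to 20 molar equiv with 3 min equilibration per addition. Excitation 485 nm, emission 500–650 nm. %displacement = 100 − (F/F0×100); DC50 is the concentration displacing 50% TO. Duplicate titrations.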

[18] = Genotoxicity in mouse MNMCA1 cells assessed as induction of micronuclei formation measured after 24 hrs by DAPI staining based analysis; type: toxicity, cell-based; conditions: mnmca1, 24 h
Quadruplex DNA [19] = experiment: Displacement of thiazole orange from c-myc G4 quadruplex d(TTAGGGTTAGGGTTAGGGTTAGGGTT) DNA (unknown origin) assessed as relative affinity by fluorescent intercalator displacement assay; type: nucleic-acid assay; outline: as §5
MNMCA1 = experiment: Activation of IFN-beta in mouse MNMCA1 cells at 15 to 30 uM pretreated for 24 hrs followed by 48 hrs of drug recovery by ELISA; type: functional, cell-based; conditions: dose 15-30 µM, time 72.0 hrs
Outline: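 MNMCA1 cells treated 24 h with compound at 15 or 30 μM, then 48 h recovery in fresh drug-free medium. IFN-B protein measured by ELISA in collected culture supernatants.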

Quadruplex DNA [20] = experiment: Displacement of thiazole orange from c-kit1 G4 quadruplex d(DNA AGGGAGGGCGCTGGGAGGAGGG) DNA (unknown origin) assessed as relative affinity by fluorescent intercalator displacement assay; type: nucleic-acid assay; outline: as §5
Quadruplex DNA [21] = experiment: Stabilization of G4 quadruplex DNA in human U2OS cells assessed as BG4 foci formation by measuring fold increase in G4 structure at 10 uM by immunofluorescence microscopy; type: cell-based
Outline: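 U2OS cells on coverslips treated for […]. Fixed in methanol/acetic acid 3:1, permeabilized with 0.1% Triton X-100, blocked in 2% milk. Stained with 0.5 μg BG4 for 2 h, then anti-FLAG and Alexa Fluor 488 secondary. Signal quantified as fold over untreated.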

## OCc1c(-c2ccccc2)nc2n1ccc1nc(-c3ccccc3)c(/C=N/NC3=NCCN3)n12
Quadruplex DNA [1]
  ΔTm: 14.7 °C
[2]
  ΔTm: 8.4 °C
[3]
  ΔTm: 7.8 °C
U2OS [4]
  IC50: 24.5 µM
Quadruplex DNA [5]
  ΔTm: 7.1 °C
[6]
  ΔTm: 1.3 °C
[7]
  IC50: 12.1 µM
Quadruplex DNA [8]
  ΔTm: 1.7 °C
U2OS [9]
  EC50: 24 µM
Quadruplex DNA [10]
  Kd: 37 µM
[11]
  fold change (FC): 2.5
Quadruplex DNA [12]
  ΔTm: 8 °C
Quadruplex DNA [13]
  Kd: 8 µM
U2OS [14]
  fold change (FC): 1.55
Quadruplex DNA [15]
  Kd: 2.5 µM
Quadruplex DNA [16]
  ΔTm: 2 °C

## N=C(N)N/N=C/c1c(-c2ccccc2)nc2ccn3c(CO)c(-c4ccccc4)nc3n12
Quadruplex DNA [1]
  ΔTm: 18.6 °C
[2]
  ΔTm: 12.1 °C
[3]
  ΔTm: 11.1 °C
U2OS [4]
  IC50: 14.3 µM
Quadruplex DNA [5]
  ΔTm: 9.7 °C
[6]
  ΔTm: 2.3 °C
[7]
  IC50: 35.7 µM
Quadruplex DNA [8]
  ΔTm: 2.8 °C
U2OS [9]
  EC50: 14 µM
Quadruplex DNA [10]
  Kd: 8 µM
[11]
  fold change (FC): 2.5
Quadruplex DNA [12]
  ΔTm: 10 °C
Quadruplex DNA [13]
  Kd: 2 µM
U2OS [14]
  fold change (FC): 2.32
Quadruplex DNA [15]
  Kd: 1.3 µM
Quadruplex DNA [16]
  ΔTm: 1.8 °C

## Cc1ccc(-c2nc3ccn4c(/C=N/NC(=N)N)c(-c5ccccc5)nc4n3c2/C=N/NC(=N)N)cc1
Quadruplex DNA [1]
  ΔTm: > 30 °C
[2]
  ΔTm: 19.2 °C
[3]
  ΔTm: 22.2 °C
U2OS [4]
  IC50: 46.8 µM
Quadruplex DNA [5]
  ΔTm: 18.2 °C
Quadruplex DNA [17]
  IC50: 1.4 µM
[18]
  fold change (FC): 0.4
[6]
  ΔTm: 1.3 °C
[7]
  IC50: 38.5 µM
Quadruplex DNA [19]
  IC50: 1.6 µM
Quadruplex DNA [8]
  ΔTm: 16.9 °C
MNMCA1
  Activity: Active
U2OS [9]
  EC50: 46 µM
Quadruplex DNA [20]
  IC50: 1.4 µM
Quadruplex DNA [10]
  Kd: 1.5 µM
Quadruplex DNA [12]
  ΔTm: 25.4 °C
Quadruplex DNA [13]
  Kd: 0.03 µM
Quadruplex DNA [15]
  Kd: 0.04 µM
Quadruplex DNA [21]
  fold change (FC): 2.4
Quadruplex DNA [16]
  ΔTm: 4.8 °C
